Experimental data as given in ChEMBL document CHEMBL6115053, “Optimization and Characterization of N-Acetamide Indoles as Antimalarials That Target PfATP4” (J Med Chem, 2025).
Values after ≈ are worked out from the molar mass of the structure shown. Active and inactive are the calls of the source. The calls are words filed in the database; no cut-off is given here.

Tests used:
[1] = Aqueous solubility in PBS buffer at pH 7.4; assay type: physicochemical
[2] = Metabolic stability in mouse liver microsome assessed as intrinsic clearance; assay type: ADME; details: microsomes
[3] = Lipophilicity, logD of compound at pH 7.4 by shake-flask method; assay type: physicochemical; details: buffer
Plasmodium falciparum [4] = assay: Antiplasmodial activity against asexual Plasmodium falciparum 3D7 infected in human […] cells assessed as reduction in parasite growth measured for 72 hrs by LDH assay; assay type: functional, organism-based; details: 3D7, 72 h
[5] = Metabolic stability in rat hepatocyte […] assessed as intrinsic clearance measured per 10^6 cells; assay type: ADME, cell-based; details: hepatocytes
HepG2 = assay: Cytotoxicity against human HepG2 cells assessed as inhibition of cell growth incubated for 48 hrs by celltiterglo assay; assay type: toxicity, cell-based; details: hepg2, 48 h
[6] = Metabolic stability in human liver microsome assessed as intrinsic clearance; assay type: ADME; details: microsomes
Plasmodium falciparum [7] = assay: Antimalarial activity against synchronized-ring stage Plasmodium falciparum 3D7 assessed as reduction in parasitemia at 10 times EC50 measured at 72 hrs post-treatment by LDH assay; assay type: functional, organism-based
Method in brief: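 Parasite reduction ratio assay in P. falciparum 3D7 with an LDH read-out. Means and SDs were taken from three replicate experiments.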

Plasmodium falciparum [8] = assay: Antiplasmodial activity against Plasmodium falciparum 3D7 infected in RBC assessed as reduction in parasite growth measured for 8 hrs by Giemsa-staining based microscopic analysis; assay type: functional, organism-based
Method in brief: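 Giemsa-stained thin smears were read at 8 h and the percentages of extracellular and intracellular parasites counted, compared with untreated parasites at 0 h.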

[9] = target: T1, P-type sodium-transporting ATPase4 (Plasmodium falciparum (isolate 3D7), UniProt A0A143ZZK9); assay: Inhibition of Plasmodium falciparum 3D7 ATP4
T1 sequence (A0A143ZZK9 whole entry): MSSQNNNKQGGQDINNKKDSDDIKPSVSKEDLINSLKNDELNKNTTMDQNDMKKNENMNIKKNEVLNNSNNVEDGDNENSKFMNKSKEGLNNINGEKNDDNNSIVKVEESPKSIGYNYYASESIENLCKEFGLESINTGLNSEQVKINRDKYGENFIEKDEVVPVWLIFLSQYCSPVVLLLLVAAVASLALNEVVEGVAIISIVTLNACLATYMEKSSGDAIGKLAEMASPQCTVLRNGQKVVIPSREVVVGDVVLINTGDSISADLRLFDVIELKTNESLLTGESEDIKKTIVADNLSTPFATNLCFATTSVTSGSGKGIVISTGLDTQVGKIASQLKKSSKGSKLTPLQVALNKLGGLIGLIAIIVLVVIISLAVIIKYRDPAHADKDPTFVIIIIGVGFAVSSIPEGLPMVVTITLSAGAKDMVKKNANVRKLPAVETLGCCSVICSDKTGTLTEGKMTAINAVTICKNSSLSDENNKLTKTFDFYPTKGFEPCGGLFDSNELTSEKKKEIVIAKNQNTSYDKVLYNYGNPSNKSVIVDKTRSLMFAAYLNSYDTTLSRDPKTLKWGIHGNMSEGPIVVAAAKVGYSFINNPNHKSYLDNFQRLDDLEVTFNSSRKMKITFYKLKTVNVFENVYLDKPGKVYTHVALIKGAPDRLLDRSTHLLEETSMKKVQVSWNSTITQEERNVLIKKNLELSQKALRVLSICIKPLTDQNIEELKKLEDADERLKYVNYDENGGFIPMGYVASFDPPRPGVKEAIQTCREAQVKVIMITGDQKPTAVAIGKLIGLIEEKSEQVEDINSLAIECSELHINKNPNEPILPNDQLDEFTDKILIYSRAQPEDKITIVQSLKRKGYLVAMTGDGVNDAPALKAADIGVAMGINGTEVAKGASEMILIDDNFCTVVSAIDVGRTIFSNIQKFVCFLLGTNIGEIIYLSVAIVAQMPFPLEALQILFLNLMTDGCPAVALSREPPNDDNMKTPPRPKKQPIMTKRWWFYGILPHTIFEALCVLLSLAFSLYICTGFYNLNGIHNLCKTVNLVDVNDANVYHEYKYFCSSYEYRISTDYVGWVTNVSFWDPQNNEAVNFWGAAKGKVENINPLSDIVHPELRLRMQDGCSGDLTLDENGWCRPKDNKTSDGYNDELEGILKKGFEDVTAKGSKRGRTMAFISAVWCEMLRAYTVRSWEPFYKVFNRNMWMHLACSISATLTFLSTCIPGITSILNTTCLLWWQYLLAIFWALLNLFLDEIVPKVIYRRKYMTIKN

Plasmodium knowlesi = assay: Antiplasmodial activity against wild type Plasmodium knowlesi YH1 incubated for 30 hrs by SYBR staining based flow cytometry assay; assay type: functional, organism-based; details: YH1, 30 h
Plasmodium falciparum [10] = assay: Antiplasmodial activity against N-(2,6-difluorophenyl)-2-(6-(5-methyl-1,3,4-oxadiazol-2-yl)-1H-indol-1-yl)acetamide-resistant Plasmodium falciparum Dd2 harboring plasmodium falciparum ATP4 F156L mutant by SYBR green staining based analysis; assay type: functional, organism-based
Plasmodium falciparum [11] = assay: Antiplasmodial activity against N-(2,6-difluorophenyl)-2-(6-(5-methyl-1,3,4-oxadiazol-2-yl)-1H-indol-1-yl)acetamide-resistant Plasmodium falciparum Dd2 harboring plasmodium falciparum ATP4 D425E mutant by SYBR green staining based analysis; assay type: functional, organism-based
Plasmodium falciparum [12] = assay: Antiplasmodial activity against multidrug resistant Plasmodium falciparum 7G8 incubated for 48 hrs by SYBR staining based fluorometer assay; assay type: functional, organism-based; details: 7G8, 48 h
Plasmodium falciparum [13] = assay: Antiplasmodial activity against wild type Plasmodium falciparum 3D7 incubated for 48 hrs; assay type: functional, organism-based; details: 3D7, 48 h
Plasmodium falciparum [14] = assay: Antiplasmodial activity against multidrug resistant Plasmodium falciparum Cam3.1 incubated for 48 hrs by SYBR staining based fluorometer assay; assay type: functional, organism-based; details: Cam3.1, 48 h
Plasmodium falciparum [15] = assay: Antiplasmodial activity against Plasmodium falciparum 3D7 infected in human […] cells incubated for 72 hrs; assay type: functional, organism-based; details: 3D7, 72 h
Plasmodium falciparum [16] = assay: Antiplasmodial activity against multidrug-resistant Plasmodium falciparum Dd2 harboring plasmodium falciparum ATP4 G358S mutant by SYBR green staining based analysis; assay type: functional, organism-based
Plasmodium falciparum [17] = assay: Antiplasmodial activity against multidrug resistant Plasmodium falciparum W2mef incubated for 48 hrs by SYBR staining based fluorometer assay; assay type: functional, organism-based
Plasmodium falciparum [18] = assay: Antimalarial activity against trophozoite stage Plasmodium falciparum 3D7 at 10 times EC50 incubated for 48 hrs by SYBR Green dye based analysis; assay type: functional, organism-based
Plasmodium falciparum [19] = assay: Antiplasmodial activity against multidrug-resistant Plasmodium falciparum Dd2 harboring plasmodium falciparum ATP4 I398F/P990R/D1247Y mutant by SYBR green staining based analysis; assay type: functional, organism-based
Plasmodium falciparum [20] = assay: Antiplasmodial activity against N-(2,6-difluorophenyl)-2-(6-(5-methyl-1,3,4-oxadiazol-2-yl)-1H-indol-1-yl)acetamide-resistant Plasmodium falciparum Dd2 harbouring ATP4 genome with 2.8 fold CNV by SYBR green staining based analysis; assay type: functional, organism-based
Plasmodium falciparum [21] = assay: Antiplasmodial activity against multi-drug resistant Plasmodium falciparum Dd2; assay type: functional, organism-based
[22] = target: T2, P-type sodium-transporting ATPase4 (Plasmodium falciparum (isolate 3D7)) (UniProt A0A143ZZK9); assay: Inhibition of Plasmodium falciparum 3D7 ATP4 assessed as reduction in Na+-ATPase activity at 2 uM incubated for 10 mins under high [Na+] condition in absence of KAE609
T2 sequence (whole entry): T1 sequence (A0A143ZZK9 whole entry)

Plasmodium falciparum [23] = assay: Antiplasmodial activity against Plasmodium falciparum 3D7 infected in RBC assessed as reduction in nucleotide level at 5 nM incubated for 5 hrs by LC-MS analysis; assay type: functional, organism-based
Plasmodium falciparum [24] = assay: Antiplasmodial activity against Plasmodium falciparum 3D7 infected in RBC assessed as reduction in deoxycytidine monophosphate level at 5 nM incubated for 5 hrs by LC-MS analysis; assay type: functional, organism-based
Plasmodium falciparum [25] = assay: Antiplasmodial activity against Plasmodium falciparum 3D7 infected in RBC assessed as reduction in deoxythymidine diphosphate level at 5 nM incubated for 5 hrs by LC-MS analysis; assay type: functional, organism-based
Plasmodium falciparum [26] = assay: Antimalarial activity against Plasmodium falciparum NF54 infected assessed as inhibition of male gamete formation incubated for 48 hrs by automated bright field microscopic analysis; assay type: functional, organism-based; details: NF54, 48 h
Plasmodium falciparum [27] = assay: Antiplasmodial activity against Plasmodium falciparum 3D7 infected in RBC assessed as reduction in pyrimidine-deoxyribonucleotides level at 5 nM incubated for 5 hrs by LC-MS analysis; assay type: functional, organism-based
Plasmodium falciparum [28] = assay: Antiplasmodial activity against Plasmodium falciparum 3D7 infected in RBC assessed as reduction in deoxythymidine triphosphate level at 5 nM incubated for 5 hrs by LC-MS analysis; assay type: functional, organism-based
Plasmodium falciparum [29] = assay: Antimalarial activity against Plasmodium falciparum NF54 infected assessed as inhibition of female gamete formation incubated for 48 hrs by automated bright field microscopic analysis; assay type: functional, organism-based; details: NF54, 48 h

Structure (SMILES) | solubility kinetic [1] | intrinsic clearance (CLint) [2] | logD [3] | EC50 (Plasmodium falciparum [4]) | intrinsic clearance (CLint) [5] | CC50 (HepG2) | intrinsic clearance (CLint) [6] | EC50 (Plasmodium falciparum [13]) | EC50 (Plasmodium falciparum [14]) | EC50 (Plasmodium falciparum [17]) | EC50 (Plasmodium falciparum [21]) | also measured
COc1cc(NC(=O)Cn2ccc3ccc(-c4cn(C)nc4C)cc32)cc(OC)c1OC | 8.6 µM (≈ 3.74 µg/mL) | 207 µL/min/mg | 3.2 | 100 nM | 11 uL/min/10^6 cells | > 40 µM | 105 µL/min/mg |  |  |  |  | 
CCc1nc(N)nc(N)c1-c1ccc(Cl)cc1 |  |  |  |  |  |  |  |  |  |  |  | Activity (Plasmodium falciparum [7]): Active
COc1cc(NC(=O)Cn2cc(Cl)c3cc(F)c(-c4cn(C)nc4C)cc32)cc(OC)c1OC | 2.5 µM (≈ 1.22 µg/mL) | 73 µL/min/mg | 4.8 | 108 nM | 5.7 uL/min/10^6 cells | > 40 µM | 64 µL/min/mg |  |  |  |  | 
CCN(CC)CCCC(C)Nc1ccnc2cc(Cl)ccc12 (stereo unspecified) |  |  |  |  |  |  |  |  |  |  |  | Activity (Plasmodium falciparum [8]): Active; Activity (Plasmodium falciparum [7]): Active
Cn1cc(-c2ccc3ccn(CC(=O)Nc4ccccc4Cl)c3c2)cn1 | 4.1 µM (≈ 1.5 µg/mL) |  | 3.6 | 593 nM | 91 uL/min/10^6 cells | > 40 µM | > 462 µL/min/mg | 236 nM | 476 nM | 279 nM | 385 nM | IC50 [9]: 790 nM; EC50 (Plasmodium knowlesi): 661 nM; EC50 (Plasmodium falciparum [10]): 803 nM; EC50 (Plasmodium falciparum [11]): 892 nM; EC50 (Plasmodium falciparum [12]): 526 nM; EC50 (Plasmodium falciparum [15]): 409 nM; EC50 (Plasmodium falciparum [16]): 1650 nM; Activity (Plasmodium falciparum [18]): Active; EC50 (Plasmodium falciparum [19]): 2510 nM; EC50 (Plasmodium falciparum [20]): 1160 nM; inhibition [22]: Active
COc1cc(NC(=O)Cn2cc(Cl)c3ccc(-c4cnn(C)c4)cc32)cc(OC)c1OC | 2.5 µM (≈ 1.14 µg/mL) | 53 µL/min/mg | 4.2 | 49 nM | < 1 uL/min/10^6 cells | > 40 µM | 15 µL/min/mg |  |  |  |  | 
Cn1cc(-c2ccc3c(Cl)cn(CC(=O)Nc4ccccc4Cl)c3c2)cn1 | < 2.5 µM | 177 µL/min/mg | 4.6 | 138 nM | 29 uL/min/10^6 cells | > 40 µM | 65 µL/min/mg |  |  |  |  | 
O[C@@H](c1cc(C(F)(F)F)nc2c(C(F)(F)F)cccc12)[C@H]1CCCCN1 (racemic) [(S,R)-MEFLOQUINE] |  |  |  |  |  |  |  | 23 nM | 9 nM | 64 nM | 35 nM | 
COc1cc(NC(=O)Cn2ccc3ccc(-c4nnc(C)o4)cc32)cc(OC)c1OC | 5.1 µM (≈ 2.15 µg/mL) | 69 µL/min/mg | 2.7 | 200 nM | 8.9 uL/min/10^6 cells | > 40 µM | 42 µL/min/mg | 73 nM | 124 nM | 77 nM | 99 nM | EC50 (Plasmodium knowlesi): 195 nM; Activity (Plasmodium falciparum [23]): inactive; EC50 (Plasmodium falciparum [12]): 165 nM; Activity (Plasmodium falciparum [24]): inactive; Activity (Plasmodium falciparum [25]): inactive; EC50 (Plasmodium falciparum [26]): 1500 nM; Activity (Plasmodium falciparum [27]): inactive; Activity (Plasmodium falciparum [28]): inactive; EC50 (Plasmodium falciparum [29]): 3.4 µM
